Each structure is given as a SMILES string. Active and inactive are the calls of the source. No cut-off for these calls is given here.

Data set [1] relates to Human alphaherpesvirus 1. Nature of the data set: Antiviral activity against Herpes simplex virus type 1 infected in mouse assessed as mean survival time at 150 mg/kg, sc tid administered for 4 days (reference value: 8.3 days). The class given is functional. To be noted: route subcutaneous. Put shortly: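 HSV-1-infected mice dosed subcutaneously three times daily on days 0–4. Vehicle-dosed infected mice served as controls. Read-out was mean survival time in days.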

Data set [2] in a line: Immunosuppressive activity in H-2d alloantigen-sensitized C57B1/6 (H-2b) mouse spleen effector T cells assessed as inhibition of effector T cell-induced DBA/2 (H-2d) mouse [51Cr]-labeled P815 cell lysis by measuring lysed cells at 100 ug/mL after 4 hrs by [51Cr] release assay relative to control. In kind it is functional. The gist of the method: (§1)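 C57B1/6 (H-2^b) mice sensitized ip with 30–50 × 10^6 P815 mastocytoma cells (DBA/2-passaged). Spleens pooled from 5–7 mice taken 10 days later. Effectors mixed 50:1 with 51Cr-labeled P815 targets in RPMI 1640/Hepes with 10% heat-inactivated calf serum plus compound. Incubated 4 h at 37 °C in 83% N2/10% CO2/7% O2. Supernatant 51Cr counted, run in quadruplicate. % specific lysis computed from spontaneous and water-lysis controls, then expressed as % of untreated control.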

Data set [3] can be described thus: Immunosuppressive activity in H-2d alloantigen-sensitized C57B1/6 (H-2b) mouse spleen effector T cells assessed as inhibition of effector T cell-induced DBA/2 (H-2d) mouse [51Cr]-labeled P815 cell lysis by measuring lysed cells at 10 ug/mL after 4 hrs by [51Cr] release assay relative to control. The class given is functional. Put shortly:
as §1

A short description of data set [4]: Immunosuppressive activity in H-2d alloantigen-sensitized C57B1/6 (H-2b) mouse spleen effector T cells assessed as inhibition of effector T cell-induced DBA/2 (H-2d) mouse [51Cr]-labeled P815 cell lysis by measuring lysed cells at 1 ug/mL after 4 hrs by [51Cr] release assay relative to control. The class given is functional. Put shortly: as §1
Data set [5] is described as follows: Immunosuppressive activity in C57B1/6 mouse spleen effector T cells assessed as inhibition of effector T cell-induced DBA/2 mouse [51Cr]-labeled P815 cell lysis at 100 ug/mL after 5 days by [51Cr] release assay in presence of B6D2(F1) mouse spleen cells relative to control. In kind it is functional. The following applies: C57B1/6, P815, Spleen, 120 h. The gist of the method:
(§2)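 Normal C57B1/6 spleen cells (10 × 10^6) cocultured 5 days at 37 °C (83% N2/10% CO2/7% O2) with 0.5 × 10^6 B6D2F1 spleen cells as antigen and compound at 100 μg/mL. Medium was RPMI 1640 with 20% fetal calf serum and gentamycin, using at least 12 cultures per concentration. Pooled cells were then mixed with 51Cr-P815 targets at various ratios (≥3 replicates/ratio) for 3 h at 37 °C. Lysis was plotted against ratio; lytic unit = cells giving 50% lysis of 25 × 10^3 targets.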

The nature of data set [6]: Cytotoxicity against C57B1/6 (H-2b) mouse spleen effector T cells assessed as decrease in cell number at 1 to 100 ug/mL after 4 hrs relative to control. In kind it is cell-based.
Data set [7] in a line: Immunosuppressive activity in C57B1/6 mouse spleen effector T cells assessed as recovery of number of T cell required to give 50% lysis of 25 X 10^3 DBA/2 mouse [51Cr]-labeled P815 cells treated on day 4 of 5 days culture system measured after day 5 by [51Cr] release assay in presence of B6D2(F1) mouse spleen cells relative to control. In kind it is functional. The gist of the method:
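Alloantigen coculture was the same: C57B1/6 spleen cells plus B6D2F1 stimulator cells, 5 days at 37 °C. Here compound was added on day 4 rather than at culture start. On day 5, cells were pooled and assayed against 51Cr-P815 targets for 3 h. Lytic units (cells giving 50% lysis of 25 × 10^3 targets) recovered per culture were expressed as percent of control.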

Data set [8] is described as follows: Immunosuppressive activity in C57B1/6 mouse spleen effector T cells assessed as effect on number of IgM-anti sheep erythrocyte antibody plaque forming cells per culture at 100 ug/culture after 5 days in presence of sheep erythrocytes (reference value: 6440 +/- 2255 PFC/culture). The class given is functional.
Data set [9] can be described thus: Cytotoxicity against C57B1/6 mouse spleen effector T cells assessed as decrease in cell number at 100 ug/mL after 5 days relative to control. The following applies: 120 h. The class given is cell-based.
The nature of data set [10]: Immunosuppressive activity in C57B1/6 mouse spleen effector T cells assessed as effect on number of IgM-anti sheep erythrocyte antibody plaque forming cells per culture at 10 ug/culture after 5 days in presence of sheep erythrocytes (reference value: 6440 +/- 2255 PFC/culture). In kind it is functional.
A short description of data set [11]: Immunosuppressive activity in C57B1/6 mouse spleen effector T cells assessed as effect on number of IgM-anti sheep erythrocyte antibody plaque forming cells per culture at 1 ug/culture after 5 days in presence of sheep erythrocytes (reference value: 6440 +/- 2255 PFC/culture). In kind it is functional.
Data set [12] has as its system Human alphaherpesvirus 1. Nature of the data set: Antiviral activity against Herpes simplex virus type 1 infected in rabbit kidney monolayer cells assessed as reduction in viral titer. In kind it is functional, organism-based.
Data set [13] can be described thus: Immunosuppressive activity in C57B1/6 mouse spleen effector T cells assessed as ratio of effector T cell to DBA/2 mouse [51Cr]-labeled P815 cell giving 50% specific lysis at 100 ug/mL after 5 days by [51Cr] release assay in presence of B6D2(F1) mouse spleen cells (reference value: 6 no unit). The class given is functional. The gist of the method:
as §2

Data set [14] concerns Human alphaherpesvirus 1. Nature of the data set: Antiviral activity against Herpes simplex virus type 1 infected in rabbit kidney monolayer cells assessed as reduction in viral titer at 25 ug/mL relative to control. In kind it is functional.
The subject of data set [15] is Human alphaherpesvirus 1. Nature of the data set: Antiviral activity against Herpes simplex virus type 1 infected in mouse assessed as mean survival time at 200 mg/kg, sc tid administered for 4 days (reference value: 8.3 days). The class given is functional. The following applies: route subcutaneous.

The inhibition is the percentage by which the read-out fell short of the control. Take `Cn1c(=O)nc2n(c1=O)[C@@H]1O[C@H](CO)[C@@H](O)[C@@H]1O2`: in the data set with Human alphaherpesvirus 1 [1], the MST was 5.4 days. The entries for the “Specific lysis, % of untreated control” value in data set [2] and in data set [3] were 92% and 88%, respectively. Also, the “Specific lysis as % of untreated control” value in [4] worked out at 100%. In [5], the inhibition at 100 µg/mL amounted to 90%. Also, the Activity result is given as “Non-toxic” in data set [6], 90% in [7] and “Non-toxic” in data set [9]. The results for the PFC in [8], in data set [10] and in [11] were 7107, 4853 and 4227, respectively.

In the case of `CC(=O)OC[C@H]1O[C@@H]2[C@@H](Oc3nc(=O)n(C)c(=O)n32)[C@@H]1OC(C)=O`, in the data set with Human alphaherpesvirus 1 [12], the outcome was Active. Further, the “Specific lysis, % of untreated control” value in data set [2] was 93%; in data set [3], 103%. In addition, the “Specific lysis as % of untreated control” value in [4] was determined as 95%. In data set [13], the Ratio is reported as 8.5. Also, the Activity in data set [7] came out at 90%. Further, the figures for the PFC in [8], in data set [10] and in data set [11] were 8720, 5933 and 5240, respectively.

For the compound `CC(=O)OC[C@H]1O[C@@H](n2c(=O)[nH]c(=O)n(C)c2=O)[C@@H](OC(C)=O)[C@@H]1OC(C)=O`, the result in the data set on Human alphaherpesvirus 1 [12] was inactive. The “Specific lysis, % of untreated control” value in [2] is 88%; in data set [3], 96%. The “Specific lysis as % of untreated control” value in data set [4] came out at 96%. Besides, the Ratio in data set [13] turned out to be 10.5. Also, the Activity in data set [7] was determined as 90%. Further, the PFC in data set [8] is reported as 10040; in [10], 4307; in [11], 4907.

As to `Cn1c(=O)[nH]c(=O)n([C@@H]2O[C@H](CO)[C@@H](O)[C@@H]2O)c1=O`, the result in the data set on Human alphaherpesvirus 1 [12] was inactive. The “Specific lysis, % of untreated control” value came out at 93% in data set [2] and 98% in data set [3]. Also, the “Specific lysis as % of untreated control” value in data set [4] was 94%. In addition, the inhibition at 100 µg/mL in data set [5] amounted to 84%. Besides, the Activity result in [6] is listed as “Non-toxic”; in data set [7] it was 90%; in data set [9], “Non-toxic”. Besides, the PFC was 6293 in data set [8], 5520 in [10] and 6240 in [11].

As to `CN1CN([C@H]2C[C@H](O)[C@@H](CO)O2)C(=O)NC1=O`, the “fold change (FC)” value with Human alphaherpesvirus 1 [14] was 10. For the same compound, the MST with Human alphaherpesvirus 1 [15] turned out to be 18 days. The entries for the “Specific lysis, % of untreated control” value in data set [2] and in data set [3] were 73% and 88%, respectively. The “Specific lysis as % of untreated control” value in [4] stood at 90%. For the same compound, the Ratio in data set [13] was 7.2. For the same compound, the Activity in data set [7] amounted to 90%.

For the origin of these results see ChEMBL document CHEMBL3244205, “beta-D-Arabinofuran[1',2':4,5]oxazolo-1,3,5-triazine-5-N-methyl-4,6-dione and analogues, unusually specific immunosuppressive agents” (J Med Chem, 1978).
